Laboratory results taken from ChEMBL document CHEMBL1132562, “Ajoene is an inhibitor and subversive substrate of human glutathione reductase and Trypanosoma cruzi trypanothione reductase: crystallographic, kinetic, and spectroscopic studies” (J Med Chem, 1999).
Calls of active or inactive are those of the source. No cut-off for these calls is given here.

Assays:
[1] = molecular target: T1, Glutathione reductase, mitochondrial (Homo sapiens) (UniProt P00390); test: kcat/Km value determined against human Glutathione reductase (GR) by oxidation of NADPH
T1 sequence (whole entry): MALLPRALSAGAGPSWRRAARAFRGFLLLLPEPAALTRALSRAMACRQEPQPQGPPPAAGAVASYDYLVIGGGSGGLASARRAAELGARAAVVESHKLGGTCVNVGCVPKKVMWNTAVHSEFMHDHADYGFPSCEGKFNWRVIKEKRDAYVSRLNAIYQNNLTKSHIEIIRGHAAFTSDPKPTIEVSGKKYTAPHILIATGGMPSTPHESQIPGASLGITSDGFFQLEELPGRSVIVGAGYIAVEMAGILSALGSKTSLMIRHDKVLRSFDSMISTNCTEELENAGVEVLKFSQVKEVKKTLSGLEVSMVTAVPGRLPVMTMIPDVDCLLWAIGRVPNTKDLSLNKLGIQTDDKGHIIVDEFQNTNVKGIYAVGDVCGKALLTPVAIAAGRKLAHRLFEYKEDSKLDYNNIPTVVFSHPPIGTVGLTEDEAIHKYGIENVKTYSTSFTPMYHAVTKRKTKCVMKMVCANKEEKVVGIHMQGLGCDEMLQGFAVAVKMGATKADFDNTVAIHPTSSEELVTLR
Summary of the method: (§1)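 Recombinant human glutathione reductase in GR assay buffer (phosphate, 200 mM KCl, 1 mM EDTA, pH 6.9) at 25 °C with 150 μM NADPH and ajoene or DATS as substrate. NADPH consumption read at 340 nm. Where GSH is present, it is added to the mixture. Controls held NADPH and enzyme only (intrinsic oxidase activity).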

[2] = molecular target: Trypanothione reductase (Trypanosoma cruzi) (UniProt P28593); test: kcat/Km value determined against Trypanothione reductase (TR) by oxidation of NADPH
Sequence of Trypanothione reductase (Trypanosoma cruzi) (P28593 whole entry, looked up): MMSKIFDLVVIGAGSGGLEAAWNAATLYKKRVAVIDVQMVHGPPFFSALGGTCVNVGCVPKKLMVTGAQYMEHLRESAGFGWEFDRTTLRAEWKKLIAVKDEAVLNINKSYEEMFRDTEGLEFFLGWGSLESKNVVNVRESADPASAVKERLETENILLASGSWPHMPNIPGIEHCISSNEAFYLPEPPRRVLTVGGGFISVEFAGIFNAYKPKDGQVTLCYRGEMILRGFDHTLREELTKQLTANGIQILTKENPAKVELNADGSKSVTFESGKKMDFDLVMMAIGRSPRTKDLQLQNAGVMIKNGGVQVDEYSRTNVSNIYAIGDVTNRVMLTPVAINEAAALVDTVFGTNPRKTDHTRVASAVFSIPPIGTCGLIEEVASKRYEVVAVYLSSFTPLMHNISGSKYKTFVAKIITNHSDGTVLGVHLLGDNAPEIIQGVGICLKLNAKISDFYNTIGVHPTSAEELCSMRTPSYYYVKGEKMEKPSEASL
Summary of the method: (§2)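 T. cruzi trypanothione reductase, recombinant, with NADPH and ajoene as substrate in TR assay buffer (40 mM Hepes, 1 mM EDTA, pH 7.5) at 25 °C. NADPH oxidation followed as absorbance decrease at 340 nm. Controls held only NADPH and enzyme, giving the intrinsic oxidase activity.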

[3] = molecular target: T1, Glutathione reductase, mitochondrial (Homo sapiens); test: kcat/Km value determined against human Glutathione reductase (GR); summary of the method: as §1
[4] = molecular target: T1, Glutathione reductase, mitochondrial (Homo sapiens); test: Percent inhibition of 0.3 uM (E)-ajoene in the presence of NADPH for 15 min at 37 C
Summary of the method: (§3)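 GR (0.4–1.0 U in 200 μL; 0.3 μM) incubated at 37 °C in GR assay buffer, pH 6.9, with 200 μM NADPH (or without) and 12.5–200 μM ajoene. Ethanol replaced inhibitor in controls. 2-μL aliquots taken over time were assayed for remaining activity in a standard GR assay: 100 μM NADPH, 1 mM GSSG, 340 nm, 25 °C.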

[5] = molecular target: T1, Glutathione reductase, mitochondrial (Homo sapiens); test: Kcat value determined against human Glutathione reductase (GR) by oxidation of NADPH; summary of the method: as §1
[6] = molecular target: T1, Glutathione reductase, mitochondrial (Homo sapiens); test: Kcat value determined against human Glutathione reductase (GR) by reduction of cytochrome c
Summary of the method: (§4)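 1–2 U human GR preincubated 2 min at 25 °C with 200 μM NADPH and 25 μM horse heart cytochrome c in assay buffer, pH 7.5. Reaction started with 200 μM ajoene or DATS. Cytochrome c reduction followed at 550 nm (ε 19.1 mM⁻¹ cm⁻¹). Controls without enzyme. Superoxide tested by adding superoxide dismutase.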

[7] = molecular target: T1, Glutathione reductase, mitochondrial (Homo sapiens); test: Kcat value determined against human Glutathione reductase (GR) by oxidation of NADPH in the presence of GSH; summary of the method: as §1
[8] = molecular target: Trypanothione reductase (Trypanosoma cruzi) (UniProt P28593); test: Kcat value determined against Trypanothione reductase (TR) by oxidation of NADPH; summary of the method: as §2
[9] = molecular target: Trypanothione reductase (Trypanosoma cruzi) (UniProt P28593); test: kcat/Km value determined against Trypanothione reductase (TR); summary of the method: as §2
[10] = molecular target: T1, Glutathione reductase, mitochondrial (Homo sapiens); test: Kcat value determined against human Glutathione reductase (GR) by reduction of cytochrome c in the presence of GSH; summary of the method: as §4
[11] = molecular target: Trypanothione reductase (Trypanosoma cruzi) (UniProt P28593); test: Percent inhibition of Trypanothione reductase (TR) with 200 uM (E)-ajoene in the presence of NADPH at 37 C
Summary of the method: (§5)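 T. cruzi TR (0.4–1.0 U in 200 μL) incubated at 37 °C with 200 μM NADPH and 200 μM ajoene for up to 60 min. Aliquots assayed for residual activity: 100 μM NADPH, 120 μM trypanothione disulfide, Hepes pH 7.5, 340 nm decrease.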

[12] = molecular target: T1, Glutathione reductase, mitochondrial (Homo sapiens); test: Percent inhibition of 0.3 uM (E)-ajoene in the absence of NADPH for 15 min at 37 C; NI=No Inhibition; summary of the method: as §3
[13] = molecular target: T1, Glutathione reductase, mitochondrial (Homo sapiens); test: Percent inhibition of 0.3 uM (Z)-ajoene in the presence of NADPH for 15 min at 37 C; summary of the method: as §3
[14] = molecular target: T1, Glutathione reductase, mitochondrial (Homo sapiens); test: Percent inhibition of 0.3 uM (Z)-ajoene in the absence of NADPH for 15 min at 37 C; NI=No Inhibition; summary of the method: as §3
[15] = molecular target: Trypanothione reductase (Trypanosoma cruzi) (UniProt P28593); test: Percent inhibition of Trypanothione reductase (TR) with 200 uM (Z)-ajoene in the presence of NADPH at 37 C; summary of the method: as §5

| SMILES | k cat/Km [1] [M⁻¹ s⁻¹] | k cat/Km [2] [M⁻¹ s⁻¹] | k cat/Km [3] [M⁻¹ s⁻¹] | inhibition [4] [%] | k cat [5] [s⁻¹] | k cat [6] [s⁻¹] | k cat [7] [s⁻¹] | k cat [8] [s⁻¹] | k cat/Km [9] [M⁻¹ s⁻¹] | k cat [10] [s⁻¹] | inhibition [11] [%] | inhibition [12] | inhibition [13] [%] | inhibition [14] | inhibition [15] [%] |
| --- | --- | --- | --- | --- | --- | --- | --- | --- | --- | --- | --- | --- | --- | --- | --- |
| C=CCSS/C=C/C[S+]([O-])CC=C (centres undefined) | 425 | 335 | 680 | 50 | 0.34 | 0.1 | 1.47 | 0.67 | 340 | 0.32 | 50 | inactive | – | – | – |
| C=CCSSSCC=C | 1000 | – | – | – | 0.16 | – | – | – | – | – | – | – | – | – | – |
| C=CCSS/C=C\C[S+]([O-])CC=C (centres undefined) | 6840 | 335 | 6800 | – | 2.6 | 0.06 | – | 0.67 | 340 | – | – | – | 50 | inactive | 40 |
